The list is not random: actives were taken first. Their share in the collection is about 1.3%.
TbHK1 inh: T. brucei hexokinase 1 inhibition; recombinant TbHK1, G6PDH-coupled NADH A340; inhibition, % at 10 µM; 0.11% of 220,000 active;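 active means inhibition of 50% or more in the single-dose primary screen; inactive means inhibition below 50%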
PfG6PD inh: PfG6PD (Plasmodium falciparum) enzyme inhibition. inhibition, % at 20 µM. PfGluPho enzyme, NADPH resazurin-diaphorase fluorescence. 0.78% of 350,000 active;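 active means inhibition reaching at least a set limit at 20 µM in the primary screen, cut at about 59% in these data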;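 further: 0% = DMSO wells with substrate and 100% = DMSO wells lacking glucose-6-phosphate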
Diaph inh CS: diaphorase inhibition or chemical oxidation counter-screen. diaphorase resazurin-to-resorufin fluorescence, NADH, 16 min; bacterial (C. kluyveri) enzyme, not human. inhibition, % at 20 µM. 0.69% of 190,000 active;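 active means primary screen inhibition at 20 µM above a set limit, cut at about 50% in these data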;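 further: plate controls were DMSO with full reaction for no effect and wells lacking NADH for full effect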
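Test system: diaphorase enzyme from Clostridium kluyveri; amount: diaphorase at 0.14 U/mL in enzyme working solution; detection: fluorescence of resorufin formed from resazurin, Ex 544/Em 590 nm; times: reaction incubation of 16 min at room temperature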
HKDC1 inh: blocks human hexokinase HKDC1 activity | recombinant HKDC1, G6PDH/diaphorase resazurin coupled fluorescence | AID 493160 | inhibition, % at 20 µM | Q2TB90 | 0.16% of 340,000 active;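 active means inhibition above about 35% when tested at 20 µM, limit read from the data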;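 further: plate controls were DMSO wells with enzyme for no effect and DMSO wells lacking enzyme for full effect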
Target sequence (Q2TB90 whole entry, looked up): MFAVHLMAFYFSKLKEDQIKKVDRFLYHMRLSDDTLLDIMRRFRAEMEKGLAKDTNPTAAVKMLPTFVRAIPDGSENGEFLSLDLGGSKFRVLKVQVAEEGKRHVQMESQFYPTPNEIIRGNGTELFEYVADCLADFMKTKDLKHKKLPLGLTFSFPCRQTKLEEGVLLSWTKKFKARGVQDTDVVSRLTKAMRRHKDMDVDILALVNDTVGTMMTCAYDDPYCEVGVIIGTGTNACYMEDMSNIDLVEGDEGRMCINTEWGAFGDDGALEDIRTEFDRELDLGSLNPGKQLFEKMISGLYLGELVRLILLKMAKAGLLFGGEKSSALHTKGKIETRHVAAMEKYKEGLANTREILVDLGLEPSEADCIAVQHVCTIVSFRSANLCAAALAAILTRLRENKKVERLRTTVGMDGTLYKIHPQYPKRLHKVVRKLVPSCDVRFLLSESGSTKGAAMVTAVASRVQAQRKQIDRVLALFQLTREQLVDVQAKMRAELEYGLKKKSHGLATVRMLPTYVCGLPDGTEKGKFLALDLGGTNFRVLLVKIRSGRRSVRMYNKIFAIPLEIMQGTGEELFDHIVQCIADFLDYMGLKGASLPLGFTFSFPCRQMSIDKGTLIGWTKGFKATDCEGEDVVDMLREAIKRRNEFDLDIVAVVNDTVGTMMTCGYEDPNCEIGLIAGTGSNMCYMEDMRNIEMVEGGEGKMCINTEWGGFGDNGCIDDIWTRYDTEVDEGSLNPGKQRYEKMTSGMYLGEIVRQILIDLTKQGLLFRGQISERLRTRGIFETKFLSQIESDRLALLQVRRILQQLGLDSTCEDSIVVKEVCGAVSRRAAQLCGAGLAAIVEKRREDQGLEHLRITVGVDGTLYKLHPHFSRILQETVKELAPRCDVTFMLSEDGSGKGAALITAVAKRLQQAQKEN
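Test system: Recombinant HKDC1 (HK5) hexokinase enzyme, produced in-house | Input: HKDC1 at 5 µg/mL | Buffer or medium: Tris pH 8.0 buffer with MgCl2, Tween-20, BSA, BME | Schedule: 90 min reaction incubation at room temperature, dark | Technique: Resazurin-to-resorufin fluorescence via G6PDH and diaphorase coupling, 525/613 nm | Controls: DMSO wells with and without enzyme mix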
G6PDH counter: L. mesenteroides G6PDH inhibition counter-screen. Purified L. mesenteroides G6PDH, diaphorase/resazurin coupled fluorescence, 45 min. inhibition, % at 5 µM. 0.12% of 200,000 active; in the data active means inhibition above about 50%
Diaphorase act: activates diaphorase or chemically reduces, flagging diaphorase assay artifacts | Diaphorase/resazurin coupled assay, resorufin fluorescence, 16 min; stronger effect = higher value; 1 = vehicle wells, 0 = NADH-free wells | activation factor at 20 µM | 0.005% of 190,000 active;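 active means diaphorase activity raised at least twofold by the compound at 20 µM; inactive means activation factor below 2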
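Test system: Clostridium kluyveri diaphorase, purified enzyme; input: enzyme 0.07 U/mL final; buffer or medium: 50 mM HEPES pH 7.4 with 4.542 mM MgCl2, 0.005% Tween 20; also added: 0.114 mM NADH and 0.1 mM resazurin, final amounts; schedule: 16 min enzyme reaction, ambient temperature; technique: fluorescence of resorufin, 544 nm excitation, 590 nm emission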
PfG6PD confirm: confirmation of Plasmodium falciparum G6PD inhibitors; shares compounds with PfG6PD inh; recombinant PfGluPho, NADPH-diaphorase-resazurin fluorescence; inhibition, % at 20 µM; 34% of 2,400 active; AID 504753;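 active means inhibition of at least 50% at 20 µM in any single replicate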;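 further: 0% = DMSO with substrate and 100% = DMSO lacking glucose-6-phosphate substrate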
Diaph ctr 10uM: inhibits diaphorase or oxidizes, flagging false PfG6PD hits. shares compounds with PfG6PD inh. diaphorase-coupled resazurin reduction, fluorescence, NADPH 10 uM. inhibition, % at 20 µM. 39% of 820 active. AID 504862;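 active means average inhibition reaching 50% or more with the compound at 20 µM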;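 further: resorufin red fluorescence formed as diaphorase reduces resazurin using NADPH; 0% = DMSO with enzyme and 100% = DMSO without enzyme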
Diaph ctr 30uM: inhibits diaphorase or oxidizes, flagging false PfG6PD hits. shares compounds with PfG6PD inh. Diaphorase/resazurin coupled assay, resorufin fluorescence, 30 uM NADPH. inhibition, % at 20 µM. 29% of 820 active. AID 504863;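 active means inhibition averaging 50% or more, tested at 20 µM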;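 further: 0% = DMSO with enzyme and 100% = DMSO wells lacking diaphorase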
Starred values were filed as active, the others as inactive; nt = no result given.

SMILES	TbHK1 inh	PfG6PD inh	Diaph inh CS	HKDC1 inh	G6PDH counter	Diaphorase act	PfG6PD confirm	others
CC(=O)N1CCc2c(sc(NC(=O)c3ccc([N+](=O)[O-])o3)c2C#N)C1	-4.7	60.0*	26.3	5.6	1.4	0.7	13.1
CN(C)c1cccc(C(=O)Nc2cccc(F)c2)c1	2.5	68.1*	0.9	-3.4	-5.4	1	17.7
O=C1NC(=O)C(Cc2ccc(Cl)cc2)(c2ccccc2)N1 (stereo not given)	nt	67.8*	nt	-2.7	nt	nt	37.8
C#CCOCCOCCOCCNc1nc(N2CCN(C(=O)CCCCCCCCCCNC(=O)[C@H]([C@@H](C)CC)n3cc(CCCCCN)nn3)CC2)nc(N2CCN(C(=O)CCCCCCCCCCNC(=O)[C@H](CCCCN)n3cc(CCCC(=O)O)nn3)CC2)n1	nt	19.5	nt	-6.2	nt	nt	nt
Cc1ccc(N=C2C(=O)Nc3ccccc32)cc1	nt	11.3	nt	-6.3	nt	nt	nt
COc1ccccc1NS(=O)(=O)c1cccc(NC(=O)c2ccc3ccccc3n2)c1	-2.7	2.6	29.7	-8.6	-63.6	0.7	nt
O=S(=O)(/N=S1\CC=CCN1S(=O)(=O)c1ccccc1)c1ccccc1 (stereo not given)	nt	63.9*	nt	2.5	nt	nt	21.6
CCOCC(=O)Nc1nnc(COc2ccc(Cl)cc2)s1	-4.3	62.1*	4.3	-12.2	8.8	1	15.4
CC(CNc1ccccc1O)C(=O)O (stereo not given)	21.6	93.6*	38.9	8.4	41.8	0.6	70.1*	Diaph ctr 10uM=-4.1;Diaph ctr 30uM=1.0
COc1cccc2c1nc(C)c1cc(C)oc12	0.4	-17.3	7.5	-3.2	-0.3	0.9	nt
S=C(Nc1ccc(Cl)cc1Cl)Nn1cnnc1	-4.6	46.9	14.3	4.2	17.4	0.9	-24.2
Cc1c(NC(=O)COC(=O)c2ccccc2O)c(=O)n(-c2ccccc2)n1C	nt	1.0	nt	nt	nt	nt	nt
COC(=O)c1ccc2c(=O)[nH]c(COC(=O)c3[nH]c(C)c(C(C)=O)c3C)nc2c1	nt	14.4	nt	7.4	nt	nt	nt
Nc1nc2ccc(S(=O)(=O)N3CCCCC3)cc2s1	7.1	64.8*	-3.5	-2.8	-2.3	1	40.4
COc1ccc(/C=N/Nc2cc(C)nc3c(C)cccc23)cc1	nt	76.1*	nt	-3.4	nt	nt	33.4
O=C(CSc1nc2ccccc2[nH]1)NC1CCCc2ccccc21 (stereo not given)	-0.9	64.2*	10.3	1.6	-7.0	0.9	56.9*	Diaph ctr 10uM=42.3;Diaph ctr 30uM=39.5
CCC1CCc2c(sc(NC(=O)c3cnccn3)c2C(N)=O)C1 (stereo not given)	nt	69.0*	nt	-8.0	nt	nt	33.0
COc1ccc2[nH]c3c(C)c4ccncc4c(C)c3c2c1	-7.1	60.3*	nt	3.5	nt	nt	-22.6
O=C1/C(=C/c2cccs2)SC(=S)N1CCC(=O)N1CCCCC1CCO (stereo not given)	nt	10.3	nt	3.7	nt	nt	nt
Cc1ccc(NC(=O)C2CC(=O)N(Cc3ccco3)C2)cc1 (stereo not given)	-9.8	3.7	nt	-2.1	nt	nt	nt
COc1cc(N)c2ncccc2c1OC	nt	70.5*	nt	6.1	nt	nt	73.7*	Diaph ctr 10uM=22.3;Diaph ctr 30uM=8.1
O=C(CCc1ccccc1)Nc1ccc(S(=O)(=O)Nc2nccs2)cc1	nt	-21.1	nt	-2.9	nt	nt	nt
CCC(C(=O)OCC(=O)Nc1cc(Cl)cc(Cl)c1)c1ccccc1 (stereo not given)	-1.2	12.9	17.2	7.6	2.4	0.8	nt
Oc1ccc(NCc2cccc(OCc3ccccc3)c2)cc1	-1.8	59.3*	42.9	8.2	17.6	0.6	3.6
c1ccc(-n2ncc3c(NC4CCCCCC4)ncnc32)cc1	-6.8	95.5*	nt	0.9	nt	nt	20.5
SMILES	TbHK1 inh	PfG6PD inh	Diaph inh CS	HKDC1 inh	G6PDH counter	Diaphorase act	PfG6PD confirm	others
CCOC(=O)c1nn(-c2ccccc2C)c(=O)cc1OCC(=O)N1CCN(c2ccccc2)CC1	nt	0.3	nt	-3.2	nt	nt	nt
CC1=CC(=O)C=C(C)C1=NOc1ccccc1[N+](=O)[O-]	-4.4	68.9*	22.0	21.3	8.7	0.8	-5.8
COc1ccc(-c2cn3cc(C)ccc3n2)cc1Br	-2.5	103.3*	5.0	14.7	3.6	0.9	53.8*	Diaph ctr 10uM=45.4;Diaph ctr 30uM=30.3
COc1ccc([N+](=O)[O-])cc1NC(=O)CSCc1cc(C)cc(C)c1	-0.5	59.3*	22.9	-7.7	-11.1	0.8	15.6
Cc1ccccc1NC(=O)c1c(C)[nH]c(=S)c(C#N)c1-c1ccco1	-10.3	42.2	27.8	-10.6	-16.1	0.7	nt
COC(=O)c1ccc(NC(=O)CS(=O)(=O)c2ccccc2)cc1	nt	-1.6	nt	7.5	nt	nt	nt
C(=N\NC1=Nc2cccc3cccc1c23)/c1ccccc1	-2.0	66.2*	8.8	12.7	-2.0	0.9	10.5
CC(C)OP(=O)(c1ccc(N(C)C)cc1)C(O)c1ccc(N(C)C)cc1 (stereo not given)	nt	67.8*	nt	-0.6	nt	nt	8.3

Screens as filed in PubChem BioAssay.
